# TRPC4 potent: allosterically enhances the mouse TRPC4 cation channel | Q9QUQ5 | HEK293 TRPC4beta/mu-opioid, DAMGO EC20, Fluo-4 Ca2+ flux; hits give high values | B-score at 10 µM | 310,000 tested, 0.42% active | AID 2227;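 active means B-score of calcium response area above 5 SD of library B-scores, with initial fluorescence ratio within 5 SD of library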;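 further: B-score of integrated fluorescence ratio over time as area under calcium response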
# TRPC4 agonist: TRPC4 (mouse) channel activation; HEK293 TRPC4beta/mu-opioid, Fluo4 calcium fluorescence; hits give high values; B-score at 10 µM; 310,000 tested, 0.49% active; AID 2237;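 active means B-score above 5 SD of library B-scores, and initial fluorescence ratio not above library mean plus 5 SD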;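 further: positive B-score marks a calcium rise read as TRPC4 activation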
#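 Material: TRPC4beta and mu-opioid receptor HEK293 stable cells | Incubation: 45 min room-temperature Fluo4 loading, 110 s read | Detection: Kinetic Fluo4 calcium fluorescence | Measure: Integrated baseline-normalised fluorescence ratio, converted to per-well B score | Benchmarks: Low control buffer alone, high control maximal DAMGO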
# TRPC6 inh: blocks the mouse TRPC6 cation channel; HEK293-TRPC6, membrane potential dye, ACh-evoked depolarization; hits give low values; Q61143; B-score at 10 µM; 310,000 tested, 1.1% active;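 active means B-score under library mean minus 3 SD, initial fluorescence not abnormally high, positive integrated signal ratio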;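 further: B-score derived from integrated fluorescence ratio over the kinetic read; more negative B-score means stronger inhibition of depolarization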
# Target sequence (Q61143 whole entry, looked up): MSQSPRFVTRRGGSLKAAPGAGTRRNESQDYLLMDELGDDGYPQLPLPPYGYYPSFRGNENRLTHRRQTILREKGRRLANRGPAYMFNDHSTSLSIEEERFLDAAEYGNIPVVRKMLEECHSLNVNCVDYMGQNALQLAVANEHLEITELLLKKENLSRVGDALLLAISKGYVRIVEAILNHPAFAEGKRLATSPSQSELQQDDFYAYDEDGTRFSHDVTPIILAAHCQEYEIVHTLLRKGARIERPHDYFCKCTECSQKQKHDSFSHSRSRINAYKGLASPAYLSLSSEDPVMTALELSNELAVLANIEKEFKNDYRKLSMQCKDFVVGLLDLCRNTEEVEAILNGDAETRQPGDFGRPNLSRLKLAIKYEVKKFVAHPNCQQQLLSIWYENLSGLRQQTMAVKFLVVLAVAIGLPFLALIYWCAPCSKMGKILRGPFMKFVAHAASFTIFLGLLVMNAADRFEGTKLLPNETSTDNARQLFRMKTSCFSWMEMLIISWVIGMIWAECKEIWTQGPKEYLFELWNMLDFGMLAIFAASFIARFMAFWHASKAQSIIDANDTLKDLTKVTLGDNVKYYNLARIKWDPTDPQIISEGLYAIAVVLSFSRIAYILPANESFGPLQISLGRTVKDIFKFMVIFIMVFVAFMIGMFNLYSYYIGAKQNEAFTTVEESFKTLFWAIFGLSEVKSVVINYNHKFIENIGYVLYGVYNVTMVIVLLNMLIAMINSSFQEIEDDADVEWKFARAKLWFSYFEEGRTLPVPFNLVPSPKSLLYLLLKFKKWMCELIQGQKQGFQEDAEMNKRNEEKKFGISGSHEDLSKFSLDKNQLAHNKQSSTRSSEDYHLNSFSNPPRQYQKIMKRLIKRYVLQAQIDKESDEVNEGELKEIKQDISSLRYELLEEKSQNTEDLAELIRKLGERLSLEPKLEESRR
# TRPC4 block: blocks the mouse TRPC4 cation channel; 300,000 tested, 0.39% active; B-score at 10 µM; HEK293 TRPC4beta/mu-opioid, DAMGO-evoked Fluo4 calcium flux; hits give low values; Q9QUQ5;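 active means B-score over 3 SD under the library average, no early fluorescence shift, positive overall ratio signal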
#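 material = TRPC4beta/mu-opioid receptor HEK293 cell line | probe or stimulus = sequential submaximal and maximal DAMGO stimulation | compound dosing = one concentration per compound | measured by = Fluo4 Ca2+ flux fluorescence | evaluation = integrated fluorescence ratio relative to baseline, converted to per-well B score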
# TRPC6 activator: mouse TRPC6 channel activation | B-score at 10 µM | Q61143 | 310,000 tested, 0.13% active | HEK293-TRPC6 membrane potential dye fluorescence; hits give high values;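 active means B-score of the integrated fluorescence ratio above library mean plus 3 SD, and starting fluorescence ratio within library mean plus 5 SD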;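 further: higher score means more depolarization so channel activation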
# TRPC4 spec 2: second selectivity test of TRPC6 inhibitors: effect on mouse TRPC4 | shares compounds with TRPC6 inh | HEK293 TRPC4/MOR, membrane potential dye fluorescence; channel activated by saturating DAMGO dose | inhibition, % at 10 µM | 920 tested, 42% active;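 active means compounds whose fluorescence signal differed from control wells by over 3 SD, either direction, in both duplicate plates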
# TRPC4 spec: tests whether TRPC6 inhibitors also affect mouse TRPC4 | shares compounds with TRPC6 inh | HEK293 TRPC4/mu-opioid, membrane potential fluorescence | activity change, negative = inhibition, % at 10 µM | 920 tested, 61% active;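 active means rise or fall in signal beyond 3 SD of buffer-only wells in both replicate plates, either sign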;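 further: integrated kinetic ratio of fluorescence range over baseline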
# HEK293 MPD ctr 2-1: second check of TRPC6 inhibitor effects in parental HEK293 cells; shares compounds with TRPC6 inh; parental HEK293 membrane potential dye fluorescence; maximal acetylcholine challenge after compound addition; signal change vs control, % at 10 µM; 920 tested, 31% active; AID 2779;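 active means membrane potential signal moving either way by over 3 SD of the maximum-effect control, in both duplicate plates, meaning non-specific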
# HEK293 MPD ctr-1: counter-screen for TRPC6 inhibitors: effect in parental HEK293 cells. shares compounds with TRPC6 inh. parental HEK293 membrane potential dye fluorescence. membrane potential signal change, % at 10 µM. 920 tested, 60% active;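 active means membrane potential signal shifting up or down by more than 3 SD of buffer-only wells, on both duplicate plates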
# HEK293 MPD ctr-2: parental HEK293 nonspecific activity of TRPC6 modulators; shares compounds with TRPC6 inh; membrane potential dye fluorescence; membrane potential signal change, % at 10 µM; 2,400 tested, 51% active; AID 488924;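 active means membrane potential signal moves up or down beyond 5 SD from buffer-only wells, on both duplicate plates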
# HEK293 MPD ctr 2-2: parental HEK293 nonspecific activity of TRPC6 modulators, second screen; shares compounds with TRPC6 inh; membrane potential dye fluorescence; after compound, maximal acetylcholine stimulation; inhibition, % at 10 µM; 2,400 tested, 14% active; AID 488926;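 active means membrane potential signal drops by more than 5 SD from the mean control signal, in both duplicate plates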;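 further: plate controls were acetylcholine ECmax control wells for no effect and buffer only wells for full effect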
# TRPC4 ctr mod: tests whether TRPC6 modulators also affect mouse TRPC4; shares compounds with TRPC6 inh; HEK293 TRPC4/mu-opioid, membrane potential fluorescence; percent change from control (negative = decrease, positive = increase), % at 10 µM; 2,400 tested, 69% active; AID 488927;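 active means membrane potential signal moved up or down beyond 5 SD of buffer control wells, in both duplicate plates, actives on both sides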;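 further: plate controls were assay buffer wells for no effect and DAMGO maximal-effect wells for full effect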
# TRPC4 ctr inh 2: second selectivity test of TRPC6 modulators against mouse TRPC4 | shares compounds with TRPC6 inh | HEK293 TRPC4/mu-opioid, membrane potential dye fluorescence; stimulated with maximal-effect DAMGO | inhibition, % at 10 µM | 2,400 tested, 55% active | AID 488928;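 active means drop in membrane potential signal beyond 5 SD of the control wells in both duplicate plates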;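 further: TRPC4 counter screen for TRPC6 hits run under conditions tuned for TRPC6 not TRPC4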
# TRPC6 block conf: confirmation of mouse TRPC6 inhibitors | shares compounds with TRPC6 inh | HEK293-TRPC6, membrane potential dye, ACh-evoked depolarization | inhibition, % at 10 µM | 3,300 tested, 43% active;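 active means fluorescence ratio falls more than 5 SD below the full-stimulation control mean, in both duplicate runs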;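 further: integrated fluorescence ratio of peak minus minimum over baseline after agonist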
# TRPC6 act conf: mouse TRPC6 activator confirmation | shares compounds with TRPC6 inh | HEK293-TRPC6 membrane potential dye fluorescence, FDSS | activation, % at 10 µM | 2,800 tested, 11% active;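 active means ratio signal rise beyond 5 SD above unstimulated control wells' mean, seen in both duplicate runs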;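 further: plate controls were buffer EC0 wells for no effect and acetylcholine ECmax response for full effect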
# * hit, by the source's call; i = inactive; x = no result given. Only some compounds are listed: those with a hit (about 2.3% of all), similar ones and a draw of the others.
SMILES,TRPC4 potent,TRPC4 agonist,TRPC6 inh,TRPC4 block,TRPC6 activator,HEK293 MPD ctr-2,HEK293 MPD ctr 2-2,TRPC4 ctr mod,TRPC4 ctr inh 2,TRPC6 block conf,TRPC6 act conf,others
Oc1ccccc1Nc1nc(NCc2ccco2)c2ccccc2n1,i,i,-8.49*,-6*,i,x,x,x,x,i,i,TRPC4 spec 2=73.5%*;TRPC4 spec=i;HEK293 MPD ctr 2-1=i;HEK293 MPD ctr-1=i
Cc1ccc(S(=O)(=O)N2CCC(Oc3cccc(C(F)(F)F)c3)CC2)cc1,i,i,-7.34*,i,i,x,x,x,x,i,x,TRPC4 spec 2=i;TRPC4 spec=i;HEK293 MPD ctr 2-1=i;HEK293 MPD ctr-1=i
CCOC(=O)N1CCN(C(=O)COC(=O)C2CCN(S(=O)(=O)c3c(C)c(C)cc(C)c3C)CC2)CC1,i,i,i,i,i,x,x,x,x,x,x,
CCOC(=O)C(C(=O)Nc1ccccc1)C1CCCCC1 (centres undefined),i,i,i,i,i,x,x,x,x,x,x,
COc1ccc(S(=O)(=O)N2CCC(C(=O)NCCCc3ccccc3)CC2)cc1,i,i,i,i,i,x,x,x,x,x,x,
CCc1ccccc1NS(=O)(=O)c1ccc2c(c1)NC(=O)CC(=O)N2,i,i,-9.36*,i,i,x,x,x,x,i,i,TRPC4 spec 2=i;TRPC4 spec=i;HEK293 MPD ctr 2-1=i;HEK293 MPD ctr-1=i
Cc1ccc(N(C)S(=O)(=O)c2cccc(C(=O)NCC(c3cccs3)N3CCOCC3)c2)cc1 (centres undefined),i,i,i,i,i,x,x,x,x,x,x,
Cc1ccc(C(=O)O)cc1NC(=O)c1ccc2c(c1)C(=O)N(c1ccc([N+](=O)[O-])cc1)C2=O,i,i,i,i,i,x,x,x,x,x,x,
Nc1c2c(nc3ccn(Cc4ccccc4)c(=O)c13)CCC2,i,i,-7.45*,i,i,x,x,x,x,73.0%*,i,TRPC4 spec 2=71.5%*;TRPC4 spec=-22.5%*;HEK293 MPD ctr 2-1=-10.5%*;HEK293 MPD ctr-1=-353.0%*
CCOc1ccc(NC(=O)CC2C(=O)N(CC)C(=S)N2CCN2CCOCC2)cc1 (centres undefined),i,i,i,i,i,x,x,x,x,x,x,
Cc1ccc2nc3c(cc(C(=O)NCCc4ccccc4)c(=N)n3CCCN3CCOCC3)c(=O)n2c1,i,i,-5.98*,i,i,i,i,i,53.5%*,i,i,
O=C(Nc1ccccc1C(=O)N1CCCC1)c1ccc(Cl)c([N+](=O)[O-])c1,i,i,i,i,i,x,x,x,x,x,x,
CN1CCN(/N=C/c2ccc(N(C)c3ccccc3)cc2)CC1,i,i,-7.14*,i,i,i,i,-11.5%*,56.5%*,63.0%*,i,
C/C(=N\Nc1nc2ccccc2[nH]1)c1ccc(N2CCOCC2)cc1,i,i,-5.76*,i,i,i,i,-13.5%*,i,i,i,
O=C(c1ccncc1)N1CCN(C(=O)c2cccs2)CC1,i,i,i,i,i,x,x,x,x,x,x,
COc1ccc(-c2csc(N(CCCN(C)C)C(=O)c3cc(OC)c(OC)c(OC)c3)n2)cc1,i,i,-5.68*,i,i,i,i,i,66.5%*,i,i,
CCN(CC)S(=O)(=O)c1cccc(C(=O)Nc2cccc(C)c2)c1,i,i,-5.11*,i,i,i,i,8.0%*,i,i,i,
CN1CCN(c2ccc(NC(=O)c3ccc(Oc4ccccc4)cc3)cc2)CC1,i,i,-6.19*,i,i,i,i,i,58.5%*,47.5%*,i,

# High-throughput results deposited in PubChem by Johns Hopkins Ion Channel Center.
